Experimental data gathered from unrelated publications.
Each line is one published result; the experiments were not run side by side.

`CNC(=O)[C@@H](NC(=O)c1cc(OCC2(C)COC2)c(C2CC2)cn1)C(C)(C)C` has a clearance of 73.8 mL/min/kg (C57BL/6 mouse, plasma; intravenous).
`C[C@]12CC[C@H](n3ccnc3)CC1=CC[C@@H]1[C@@H]2CC[C@]2(C)C(n3cnc4ccccc43)=CC[C@@H]12.Cl.Cl` has a C0 of 603 ng/mL (male CD-1 mouse, plasma; intravenous, 1 mg/kg).
For `Cc1cc(C)nc(Nc2ncc(C(=O)NCCc3c(C)[nH]c4ccccc34)cn2)c1`, the clearance was 10 mL/min/kg (beagle dog, plasma; intravenous, 3 mg/kg).
For `CCC[C@@](N)(CO)CCc1ccc(OCCCCCC(C)C)cc1`, the Cmax was 995 nM (dog, plasma; oral, 20 mg/kg, fed).
With `O=C(Nc1cccnn1)N1CCN([C@@H]2CCOc3cc(C(F)(F)F)ccc32)CC1` the Tmax was 49.8 min (male Sprague-Dawley rat, plasma; oral, 0.3 mg/kg).
The Cmax of `Cc1ncc(C)n2nc(/C=C/c3nc(N4CCCC4)cc(N4CCOCC4)n3)nc12` is reported as 78 nM (male beagle dog, plasma; oral, 0.3 mg/kg).
`CCN(CC)CCCC[C@H](NC(=O)[C@H](CC(C)C)NC(=O)[C@H](C)NC(=O)[C@H](Cc1ccccc1)NC(=O)c1ccc(C(C)(C)C)cc1)C(=O)N[C@@H](CO)C(=O)OC` has a clearance of 26.5 mL/min/kg (male Swiss mouse, blood; intravenous, 3 mg/kg).
`CN[C@H](CC(C)C)C(=O)N[C@H]1C(=O)N[C@@H](CC(N)=O)C(=O)N[C@H]2C(=O)NC3C(=O)N[C@H](C(=O)N[C@H](C(=O)NCCC[N+](C)(C)C)c4cc(O)cc(O)c4-c4cc3ccc4O)[C@H](O)c3ccc(c(Cl)c3)Oc3cc2cc(c3OC2OC(CO)C(O)[C@H](O)[C@@H]2O[C@H]2CC(C)(NCc3ccc(-c4ccc(Cl)cc4)cc3)[C@H](O)[C@H](C)O2)Oc2ccc(cc2Cl)[C@H]1O` (some centres unmarked) gave a clearance of 2 mL/min/kg (mouse, plasma; intravenous, 50 mg/kg).
The clearance of `Cc1nc([C@@](C)(CC2CC2)NC(=O)c2cc(OCC(F)(F)F)c(C3CC3)cn2)no1` is reported as 11.8 mL/min/kg (C57BL/6 mouse, plasma; intravenous).
`N=c1c2c(-c3ccccc3)c(-c3ccccc3)n(Cc3ccccc3)c2ncn1[C@H]1CC[C@H](O)CC1` gave a compound remaining of 118% (metabolic stability; beagle dog, hepatocytes; 1 µM, 4 h).
`Cl.Cl.O=C(CCN1CCCCC1)c1ccc(-c2ccc(C(=O)CCN3CCCCC3)cc2)cc1` has a Tmax of 37.8 min (Sprague-Dawley rat, plasma; oral, 25 mg/kg).
